For experiment [1], the system named is Staphylococcus aureus. Nature of the experiment: Antimicrobial activities against Staphylococcus aureus ATCC 25923 by […]. It counts as functional, organism-based.
Experiment [2] relates to Meyerozyma guilliermondii. Kind of experiment: Antimicrobial activities against Candida guilliermondii by broth microdilution method. It counts as functional. The method, boiled down: (§1)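 Test compounds were dissolved in DMSO and serially diluted in Mueller-Hinton broth over 250 to 3.9 µg/mL. Broth microdilution followed NCCLS guidelines. MIC was the lowest concentration showing no microbial growth compared with a compound-free control.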

In a further experiment the test system is Pseudomonas aeruginosa. Kind of experiment: Antimicrobial activities against Pseudomonas aeruginosa ATCC 27853 by broth microdilution method. It is filed as functional. A digest of the protocol: as §1
In the next experiment the test system is Escherichia coli. Kind of experiment: Antimicrobial activities against Escherichia coli ATCC 25922 by broth microdilution method. It is filed as functional. A digest of the protocol:
as §1

Experiment [3] deals with Staphylococcus aureus. Nature of the experiment: Antimicrobial activities against Staphylococcus aureus ATCC 25923 by broth microdilution method. It counts as functional. A digest of the protocol: as §1
In another experiment the test system is Nakaseomyces glabratus. Nature of the experiment: Antimicrobial activities against Candida glabrata by broth microdilution method. It counts as functional. The method, boiled down: as §1
The next experiment concerns Pichia kudriavzevii. Kind of experiment: Antimicrobial activities against Candida krusei by broth microdilution method. It counts as functional. A digest of the protocol:
as §1

A further experiment relates to Candida albicans. Nature of the experiment: Antimicrobial activities against Candida albicans CIP 3153A by broth microdilution method. It is filed as functional. A digest of the protocol:
as §1

Another experiment relates to Candida tropicalis. Kind of experiment: Antimicrobial activities against Candida tropicalis by broth microdilution method. It is filed as functional. A digest of the protocol:
as §1

Converted amounts (≈) assume the structure as drawn. The source made the active and inactive calls. The calls are words filed in the database; no cut-off is given here.

Regarding `C=C[C@@]1(C)CC(=O)[C@@H]2[C@@]3(C)[C@@H](O)CCC(C)(C)[C@@H]3[C@H](OC(C)=O)C[C@@]2(C)O1` (relative stereo), in the experiment on Staphylococcus aureus [1], the result was Active.
For the compound `C=C[C@@]1(C)CC(=O)[C@@H]2[C@@]3(C)[C@@H](OC(C)=O)CCC(C)(C)[C@@H]3[C@H](OC(C)=O)C[C@@]2(C)O1` (relative stereo) [PLECTRORNATIN C], the MIC was 62.5 µg/mL (≈ 149 µM) in experiment [2]; no less than 125 µg/mL against Pseudomonas aeruginosa; no less than 125 µg/mL with Escherichia coli; no less than 125 µg/mL against Staphylococcus aureus [3]; 62.5 µg/mL (≈ 149 µM) against Nakaseomyces glabratus; 62.5 µg/mL (≈ 149 µM) in the experiment on Pichia kudriavzevii. For the same compound, the MIC against Candida albicans and with Candida tropicalis was 62.5 µg/mL (≈ 149 µM) in each case.
As to `COC(=O)/C=C(\C)C[C@@H](OC(C)=O)[C@@]1(C)[C@H](C)CC[C@@]2(C)C(C)=CC(=O)C[C@H]12` [PLECTRORNATIN A], the MIC in experiment [2] was 62.5 µg/mL (≈ 160 µM); with Pseudomonas aeruginosa, no less than 125 µg/mL; against Escherichia coli, no less than 125 µg/mL; against Staphylococcus aureus [3], no less than 125 µg/mL; against Nakaseomyces glabratus it was 62.5 µg/mL (≈ 160 µM); in the experiment with Pichia kudriavzevii, 62.5 µg/mL (≈ 160 µM). Also, the MIC against Candida albicans and against Candida tropicalis was 62.5 µg/mL (≈ 160 µM) throughout.

Values taken from ChEMBL document CHEMBL1150649, “Neoclerodane and labdane diterpenoids from Plectranthus ornatus” (2002).
